Laboratory results taken from ChEMBL document CHEMBL1126753, “1-Carboranyl-3-(2-methylaziridino)-2-propanol. Synthesis, selective uptake by B-16 melanoma, and selective cytotoxicity toward cancer cells” (J Med Chem, 1993).

Tests used:
[1] = test system: B16; test: Boron incorporation into B-16 […] tumor cell after 24 hours; type: functional
In short: (§1)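 Cells grown to confluence in 150-mm dishes (about 5.0 × 10⁶ cells/dish), then exposed to carrier (1.5 ppm carborane or 200 ppm BPA-HCl) in Eagle-MEM with 10% FCS at 37 °C. Cells were washed thrice in Ca-Mg-free PBS, scraped, digested in HClO₄–H₂O₂ for 1 h at 75 °C, and filtered. Boron was measured by ICP-AES, untreated-dish boron subtracted, and reported as μg/10⁶ cells; two replicates, SD.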

[2] = test system: B16; test: Boron incorporation into B-16 […] tumor cell after 2 hours; type: functional; in short: as §1
[3] = test system: IMR-32; test: (§2) Inhibition of growth of IMR 32 human tumor cell line; type: functional, cell-based
In short: (§3)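 1 × 10⁶ cells per 60-mm dish in Eagle-MEM plus 10% FCS, treated with 1, 2.5, 5, 10, 25, 50 or 100 ppm compound (DMSO vehicle) for 3 days at 37 °C in CO₂. Cells were washed with PBS, trypsinized and counted; the count is a percentage of untreated control, and IC50 is the concentration giving 50% of control cell number.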

[4] = test system: Tumor cell line; test: as §2; type: functional, cell-based; in short: as §3
[5] = test system: TIG-1-20; test: Boron incorporation into TIG-1-20 human fetal lung normal cell line after 2 hours; type: functional; in short: as §1
[6] = test system: TIG-1-20; test: Boron incorporation into TIG-1-20 human fetal lung normal cell line after 24 hours; type: functional; in short: as §1

Row | SMILES | Boron incorporation [1] [ug/10e6] | Boron incorporation [2] | IC50 [3] [ppm g dm**-3] | IC50 [4] [M mol/dm 3] | Boron incorporation [5] [ug/10e6] | Boron incorporation [6] [ug/10e6]
1 | CC1CN1CC(O)CC1CC1 (stereo not given) | 0.26 | 0.25 µg | 8.2e-6 | 0.0000319 | 0.14 | 0.11
2 | NC(Cc1ccc(B(O)O)cc1)C(=O)O (stereo not given) | 0.28 | 0.22 ug/10e6 | – | – | 0.17 | 0.26
